Laboratory results as given in ChEMBL document CHEMBL4177543, “Biseokeaniamides A, B, and C, Sterol O-Acyltransferase Inhibitors from an Okeania sp. Marine Cyanobacterium” (J Nat Prod, 2017).
Activity calls are given as the source filed them. The rule behind the calls is not given here. Non-standard residues stand in square brackets, D forms with d. Residues, ends and D or L forms follow the SMILES beside them. *: point of attachment. NMeF = CN[C@@H](Cc1ccccc1)C(=O)O; NMeV = CN[C@H](C(=O)O)C(C)C; Butyryl = CCCC(=O)*; X1 = CN(Cc1nccs1)*

Legend:
[1] = molecular target: T1, Sterol O-acyltransferase 1 (Chlorocebus aethiops, UniProt O77760); assay: Inhibition of African green monkey SOAT1 expressed in CHO cell microsomal fractions assessed as reduction in neutral lipid synthesis incubated for 5 mins using [1-14C]oleoyl-CoA by thin-layer chromatography
T1 sequence (O77760 whole entry): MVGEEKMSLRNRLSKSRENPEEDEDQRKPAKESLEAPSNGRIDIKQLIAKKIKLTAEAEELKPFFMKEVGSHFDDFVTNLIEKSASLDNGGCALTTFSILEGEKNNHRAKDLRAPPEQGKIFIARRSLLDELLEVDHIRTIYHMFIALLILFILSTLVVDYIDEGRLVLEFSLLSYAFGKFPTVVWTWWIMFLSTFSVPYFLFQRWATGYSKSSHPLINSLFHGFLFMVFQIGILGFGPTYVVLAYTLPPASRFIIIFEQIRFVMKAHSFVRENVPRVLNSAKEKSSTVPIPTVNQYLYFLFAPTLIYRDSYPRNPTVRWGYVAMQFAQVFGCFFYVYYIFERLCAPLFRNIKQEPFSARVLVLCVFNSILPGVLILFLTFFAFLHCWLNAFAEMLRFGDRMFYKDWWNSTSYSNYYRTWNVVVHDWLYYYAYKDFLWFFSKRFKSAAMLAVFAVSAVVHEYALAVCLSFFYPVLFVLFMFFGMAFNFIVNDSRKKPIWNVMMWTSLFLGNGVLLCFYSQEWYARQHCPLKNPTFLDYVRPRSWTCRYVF

[2] = molecular target: T2, Sterol O-acyltransferase 2 (Chlorocebus aethiops, UniProt O77759); assay: Inhibition of African green monkey SOAT2 expressed in CHO cell microsomal fractions assessed as reduction in neutral lipid synthesis incubated for 5 mins using [1-14C]oleoyl-CoA by thin-layer chromatography
T2 sequence (O77759 whole entry): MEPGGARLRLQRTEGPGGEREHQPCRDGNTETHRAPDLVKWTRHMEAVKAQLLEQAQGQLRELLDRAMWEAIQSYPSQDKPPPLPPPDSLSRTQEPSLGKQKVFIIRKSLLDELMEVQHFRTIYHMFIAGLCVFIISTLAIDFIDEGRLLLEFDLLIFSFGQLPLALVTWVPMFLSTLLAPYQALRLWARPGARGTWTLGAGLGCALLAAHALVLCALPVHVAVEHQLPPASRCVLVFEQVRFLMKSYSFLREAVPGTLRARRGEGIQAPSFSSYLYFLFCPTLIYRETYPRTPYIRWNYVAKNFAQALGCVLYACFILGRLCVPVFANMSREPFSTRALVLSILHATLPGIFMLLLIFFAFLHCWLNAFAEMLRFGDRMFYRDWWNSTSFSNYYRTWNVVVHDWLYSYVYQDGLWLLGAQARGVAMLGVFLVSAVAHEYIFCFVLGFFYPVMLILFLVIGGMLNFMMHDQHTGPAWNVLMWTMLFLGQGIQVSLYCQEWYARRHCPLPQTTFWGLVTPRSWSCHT

[3] = molecular target: T2, Sterol O-acyltransferase 2; assay: Inhibition of African green monkey SOAT2 expressed in CHO cells assessed as reduction in neutral lipid synthesis incubated for 6 hrs using [1-14C]oleic acid by thin-layer chromatography; assay type: cell-based
Procedure, shortened: (§1)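 CHO cells stably expressing monkey SOAT1 or SOAT2 in Ham's F-12 with 10% FBS, plated 1.25 × 10^5 cells/well, recovered overnight, ≥80% confluent. Sample added from 0–1 mg/mL MeOH stocks together with [1-14C]oleic acid (1 nmol) for 6 h at 37 °C. Lipids Bligh–Dyer extracted and separated by TLC; [14C]cholesteryl ester quantified vs control. IC50 from duplicated experiments.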

[4] = molecular target: T1, Sterol O-acyltransferase 1; assay: Inhibition of African green monkey SOAT1 expressed in CHO cells assessed as reduction in neutral lipid synthesis incubated for 6 hrs using [1-14C]oleic acid by thin-layer chromatography; assay type: cell-based
Procedure, shortened: as §1

[5] = tested on: HL-60; assay: Growth inhibition of human HL60 cells incubated for 72 hrs by MTT assay; assay type: functional, cell-based; conditions: HL-60, 72 h
Procedure, shortened: (§2)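 HeLa (DMEM) or HL60 (RPMI) cells, 10% heat-inactivated FBS, 37 °C, 5% CO2. HeLa seeded 2 × 10^4 cells/well and cultured overnight; HL60 seeded 1 × 10^5 cells/well. Exposed to a range of concentrations for 72 h; proliferation read by MTT; IC50 reported.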

[6] = tested on: HeLa; assay: Growth inhibition of human HeLa cells incubated for 72 hrs by MTT assay; assay type: functional, cell-based
Procedure, shortened: as §2

[7] = tested on: HeLa; assay: Induction of cell killing in human HeLa cells assessed as reduction in cell viability at 1 to 30 uM incubated for 48 hrs in presence of 50 uM Z-VAD-FMK by trypan blue dye exclusion method; assay type: functional, cell-based
Procedure, shortened: (§3)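 HeLa seeded 4 × 10^4 cells/well, cultured overnight, then preincubated 30 min with or without 50 μM Z-VAD-FMK. Compound added at various concentrations for 48 h. Cells stained with 0.8 mg/mL trypan blue; viability from counts of stained (dead) cells. Mean ± SD of quadruplicates.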

[8] = tested on: HeLa; assay: Induction of cell killing in human HeLa cells assessed as reduction in cell viability at 1 to 30 uM incubated for 48 hrs by trypan blue dye exclusion method; assay type: functional, cell-based
Procedure, shortened: as §3

[9] = tested on: HeLa; assay: Induction of apoptosis in human HeLa cells assessed as induction of caspase-3 activation incubated for 24 hrs using Ac-DEVD-pNA as substrate by spectrophotometry; assay type: functional, cell-based
Procedure, shortened: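 Exponentially growing HeLa, 2 × 10^6 cells per 60 mm dish, incubated 12 h at 37 °C, then treated 24 h. Cells washed in cold PBS, lysed by three freeze–thaw cycles plus 15 min on ice, and clarified at 15000g. Lysate incubated with Ac-DEVD-pNA, 37 °C, 4 h; p-nitroaniline read at 405 nm. Activity relative to 1% MeOH control; triplicates; tunicamycin positive control.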

Compound	IC50 [1] [µM]	IC50 [2] [µM]	IC50 [3] [µM]	IC50 [4] [µM]	IC50 [5] [µM]	IC50 [6] [µM]	Activity [7]	Activity [8]	Activity [9]
COc1c([C@H](CC(C)C)OC(C)=O)ccc2c1C(=O)OCc1cc(C)cc(O)c1O2	0.9	1.8	1.5	2.5					
CCCC(=O)N[C@H](C(=O)N1CCC[C@H]1C(=O)N(C)[C@@H](Cc1ccccc1)C(=O)N[C@@H](CC(C)C)C(=O)N(C)[C@H](C(=O)N(C)Cc1nccs1)C(C)C)C(C)C (Butyryl-VP[NMeF]L[NMeV]-X1)	11	> 32	9.6	> 12	> 100	43			
CCCC(=O)N(C)[C@H](C(=O)N1CCC[C@H]1C(=O)N(C)[C@@H](Cc1ccccc1)C(=O)N[C@@H](CC(C)C)C(=O)N[C@H](C(=O)N(C)Cc1nccs1)C(C)C)C(C)C (Butyryl-[NMeV]P[NMeF]LV-X1)	6.8	9.9	2.5	6.9	19	4.5	inactive	Active	Dose-dependent effect
CCCC(=O)N(C)[C@H](C(=O)N1CCC[C@H]1C(=O)N(C)[C@@H](Cc1ccccc1)C(=O)N[C@@H](CC(C)C)C(=O)N(C)[C@H](C(=O)N(C)Cc1nccs1)C(C)C)C(C)C (Butyryl-[NMeV]P[NMeF]L[NMeV]-X1)	1.8	9.6	1.3	1.8	30	29			
